Assay results as given in ChEMBL document CHEMBL4396873, “Discovery of Potent, Selective, and Short-Acting Peptidic V2 Receptor Agonists” (J Med Chem, 2019).
Calls of active or inactive are those of the source. No cut-off for these calls is given here. Numbered stars: 1 amine (or outer) side, 2 acyl side, 3 side chain; on linkers, the order of the positions; unused ones are H or OH. Bridge positions count the residues as written; N and C are the ends. Square brackets hold non-standard residues; d marks the D form. Peptide text beside a SMILES is read from it. * marks the point of attachment. Phe(4-Cl) = N[C@@H](Cc1ccc(Cl)cc1)C(=O)O; Phe(4-F) = N[C@@H](Cc1ccc(F)cc1)C(=O)O; Phe(4-Me) = Cc1ccc(C[C@H](N)C(=O)O)cc1; 2Thi = N[C@@H](Cc1cccs1)C(=O)O; X4 = N=C(N)NCCC[C@@H](CO)N*; X2 = N=C(N)NCCC[C@H](CO)N*; Agmatine = N=C(N)NCCCCN*; X1 = O=C(CCC[*:2])[*:1]; Mpa = O=C(O)CCS

Assays:
Vasopressin V2 receptor = Vasopressin V2 receptor (Homo sapiens, UniProt P30518); experiment: Agonist activity at recombinant human V2 receptor expressed in HEK293 cells measured after 5 hrs by cAMP response element driven luciferase reporter gene assay; assay type: functional, cell-based
Vasopressin V1a receptor = Vasopressin V1a receptor (Homo sapiens, UniProt P37288); experiment: Agonist activity at recombinant human V1a receptor expressed in HEK293 cells up to 1000 nM measured after 5 hrs by luciferase reporter gene assay; assay type: cell-based; settings: hek293, 5 h
[1] = Clearance in Sprague-Dawley rat at 0.1 mg/kg, iv administered as cassette dose by LC-MS/MS analysis; assay type: ADME, organism-based; settings: in vivo
[2] = Protein binding in rat plasma at 200 to 1000 ng/ml measured after 15 mins by UC-LC/MS/MS analysis; assay type: ADME, cell-free; settings: read-out: PPB (converted)
How it was run: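 Peptide spiked into rat plasma to final 200-1000 ng/mL, incubated 15 min at 37 °C, ultracentrifuged at 773,000 xg for 30 min at 37 °C; middle-layer sample quantified by LC/MS/MS; binding (%) = (Ci − Cm)/Ci × 100; quadruplicate.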

[3] = biological target: T1, Oxytocin receptor (Homo sapiens) (UniProt P30559); experiment: Agonist activity at human OTR stably expressed in CHOK1 cells up to 10000 nM by NFAT-luciferase reporter gene assay; assay type: cell-based
T1 sequence (whole entry): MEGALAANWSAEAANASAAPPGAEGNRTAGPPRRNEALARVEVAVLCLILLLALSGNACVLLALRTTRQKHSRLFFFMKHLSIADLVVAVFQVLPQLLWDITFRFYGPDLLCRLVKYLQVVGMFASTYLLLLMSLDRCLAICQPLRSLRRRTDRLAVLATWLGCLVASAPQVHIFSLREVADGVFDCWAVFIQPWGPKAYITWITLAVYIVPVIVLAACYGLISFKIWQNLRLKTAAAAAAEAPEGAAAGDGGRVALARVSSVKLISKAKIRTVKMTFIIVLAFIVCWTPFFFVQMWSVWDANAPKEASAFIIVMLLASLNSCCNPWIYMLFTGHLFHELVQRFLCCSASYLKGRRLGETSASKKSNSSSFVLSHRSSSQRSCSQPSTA

Oxytocin receptor = biological target: T2, Oxytocin receptor (Homo sapiens, UniProt P30559); experiment: Agonist activity at human OTR stably expressed in CHOK1 cells by NFAT-luciferase reporter gene assay; assay type: cell-based
T2 sequence (P30559 whole entry): T1 sequence (whole entry)

[4] = Non-renal clearance in nephrectomized Sprague-Dawley rat at 0.1 mg/kg, iv administered as cassette dose by LC-MS/MS analysis; assay type: ADME, organism-based; settings: in vivo

Chain of Vasopressin V2 receptor (P30518 whole entry): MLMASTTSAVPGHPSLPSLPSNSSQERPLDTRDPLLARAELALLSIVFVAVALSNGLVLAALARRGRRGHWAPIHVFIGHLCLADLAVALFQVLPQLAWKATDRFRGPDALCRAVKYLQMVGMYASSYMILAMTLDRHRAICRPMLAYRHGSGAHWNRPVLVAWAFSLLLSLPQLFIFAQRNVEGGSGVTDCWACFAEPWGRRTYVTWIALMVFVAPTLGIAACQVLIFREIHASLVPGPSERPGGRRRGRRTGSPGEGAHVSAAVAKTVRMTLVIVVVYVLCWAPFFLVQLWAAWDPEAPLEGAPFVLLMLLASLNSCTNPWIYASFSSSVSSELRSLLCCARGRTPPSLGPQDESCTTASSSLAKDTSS
Chain of Vasopressin V1a receptor (P37288 whole entry): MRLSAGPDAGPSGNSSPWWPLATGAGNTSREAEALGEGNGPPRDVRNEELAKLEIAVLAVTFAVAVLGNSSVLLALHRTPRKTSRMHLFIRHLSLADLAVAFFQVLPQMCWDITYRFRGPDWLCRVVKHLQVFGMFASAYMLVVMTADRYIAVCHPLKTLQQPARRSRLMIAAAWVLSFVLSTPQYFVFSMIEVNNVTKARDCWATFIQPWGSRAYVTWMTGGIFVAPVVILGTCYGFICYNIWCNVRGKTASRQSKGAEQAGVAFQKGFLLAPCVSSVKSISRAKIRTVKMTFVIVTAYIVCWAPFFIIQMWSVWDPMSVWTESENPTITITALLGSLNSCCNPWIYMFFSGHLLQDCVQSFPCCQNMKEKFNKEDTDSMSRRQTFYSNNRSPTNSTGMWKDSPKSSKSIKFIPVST

SMILES | EC50 (Vasopressin V2 receptor) | Activity (Vasopressin V1a receptor) | clearance [1] | fraction unbound at […] [2] | Activity [3] | EC50 (Oxytocin receptor) | CL [4]
CCNC(=O)[C@@H](CCCNC(=N)N)NC(=O)[C@@H]1C[C@@H](O)CN1C(=O)[C@@H]1CSCCCC(=O)N[C@@H](Cc2ccc(Cl)cc2)C(=O)N[C@@H](Cc2ccccc2)C(=O)N[C@@H](C(C)C)C(=O)N[C@@H](CC(N)=O)C(=O)N1 | 0.29 nM | Not Active | 3.3 mL/min/kg | 0.09 | inactive |  | 
Cc1ccc(C[C@@H]2NC(=O)CCCSC[C@@H](C(=O)N3CCC[C@H]3C(=O)N[C@@H](CO)CCCNC(=N)N)NC(=O)[C@H](CC(N)=O)NC(=O)[C@H](C(C)C)NC(=O)[C@H](Cc3cccs3)NC2=O)cc1 ([Phe(4-Me)][2Thi]VNCP-X2; linker N-5 via X1) |  | Not Active | 5.3 mL/min/kg | 0.32 |  | > 10000 nM | 30%
CC(C)[C@@H]1NC(=O)[C@H](Cc2cccs2)NC(=O)[C@H](Cc2ccc(Cl)cc2)NC(=O)CCCSC[C@@H](C(=O)N2CCC[C@H]2C(=O)N[C@H](CO)CCCNC(=N)N)NC(=O)[C@H](CC(N)=O)NC1=O ([Phe(4-Cl)][2Thi]VNCP-X4; linker N-5 via X1) |  | Not Active | 8.1 mL/min/kg | 0.19 |  | > 10000 nM | 
CC(C)[C@@H]1NC(=O)[C@H](Cc2ccc(F)cc2)NC(=O)[C@H](Cc2ccc(Cl)cc2)NC(=O)CCCSC[C@@H](C(=O)N2CCC[C@H]2C(=O)N[C@@H](CO)CCCNC(=N)N)NC(=O)[C@H](CC(N)=O)NC1=O ([Phe(4-Cl)][Phe(4-F)]VNCP-X2; linker N-5 via X1) |  | Not Active | 3.8 mL/min/kg | 0.07 |  | > 10000 nM | 
CC(C)[C@@H]1NC(=O)[C@H](Cc2ccc(F)cc2)NC(=O)[C@H](Cc2ccc(Cl)cc2)NC(=O)CCCSC[C@@H](C(=O)N2CSC[C@H]2C(=O)N[C@H](CCCNC(=N)N)C(=O)NCCc2cccs2)NC(=O)[C@H](CC(N)=O)NC1=O | 0.3 nM | Not Active | 27 mL/min/kg | 0.04 | inactive |  | 100%
CCNC(=O)[C@@H](CCCNC(=N)N)NC(=O)[C@@H]1CCCN1C(=O)[C@@H]1CSSCCC(=O)N[C@@H](Cc2ccc(Cl)cc2)C(=O)N[C@@H](Cc2cccs2)C(=O)N[C@@H](C(C)C)C(=O)N[C@@H](CC(N)=O)C(=O)N1 | 0.32 nM | Not Active | 11 mL/min/kg | 0.12 | inactive |  | 81%
CCNC(=O)[C@@H](CCCNC(=N)N)NC(=O)[C@@H]1CSCN1C(=O)[C@@H]1CCSCCC(=O)N[C@@H](Cc2ccc(Cl)cc2)C(=O)N[C@@H](Cc2cccs2)C(=O)N[C@@H](C(C)C)C(=O)N[C@@H](CC(N)=O)C(=O)N1 | 0.11 nM | Not Active | 11 mL/min/kg | 0.08 | inactive |  | 
CC(C)[C@@H]1NC(=O)[C@H](Cc2cccs2)NC(=O)[C@H](Cc2ccc(Cl)cc2)NC(=O)CCCSC[C@@H](C(=O)N2CCC[C@H]2C(=O)N[C@@H](CO)CCCNC(=N)N)NC(=O)[C@H](CC(N)=O)NC1=O ([Phe(4-Cl)][2Thi]VNCP-X2; linker N-5 via X1) |  | Not Active | 4 mL/min/kg | 0.2 |  | > 10000 nM | 
CCNC(=O)[C@@H](CCCNC(=N)N)NC(=O)[C@@H]1CCCN1C(=O)[C@@H]1CCSCCC(=O)N[C@@H](Cc2ccc(Cl)cc2)C(=O)N[C@@H](Cc2cccs2)C(=O)N[C@@H](C(C)C)C(=O)N[C@@H](CC(N)=O)C(=O)N1 | 0.19 nM | Not Active | 5.3 mL/min/kg | 0.1 | inactive |  | 67%
CCCNC(=O)[C@@H](CCCNC(=N)N)NC(=O)[C@@H]1CCCN1C(=O)[C@@H]1CSCCCC(=O)N[C@@H](Cc2ccc(Cl)cc2)C(=O)N[C@@H](Cc2cccs2)C(=O)N[C@@H](C(C)C)C(=O)N[C@@H](CC(N)=O)C(=O)N1 |  | Not Active | 26 mL/min/kg | 0.16 | inactive |  | 59%
CC(C)[C@@H]1NC(=O)[C@H](Cc2cccs2)NC(=O)[C@H](Cc2ccc(Cl)cc2)NC(=O)CCCSC[C@@H](C(=O)N2CSC[C@H]2C(=O)N[C@H](CCCNC(=N)N)C(=O)NCCc2cccs2)NC(=O)[C@H](CC(N)=O)NC1=O | 0.17 nM | Not Active | 34 mL/min/kg | 0.07 | inactive |  | 100%
CNC(=O)[C@@H](CCCNC(=N)N)NC(=O)[C@@H]1CCCN1C(=O)[C@@H]1CSCCCC(=O)N[C@@H](Cc2ccc(Cl)cc2)C(=O)N[C@@H](Cc2cccs2)C(=O)N[C@@H](C(C)C)C(=O)N[C@@H](CC(N)=O)C(=O)N1 | 0.27 nM | Not Active | 9.1 mL/min/kg | 0.18 | inactive |  | 
CC(C)[C@@H]1NC(=O)[C@H](Cc2ccccc2)NC(=O)[C@H](Cc2ccc(O)cc2)NC(=O)CCSSC[C@@H](C(=O)N2CCC[C@H]2C(=O)N[C@H](CCCNC(=N)N)C(=O)NCC(N)=O)NC(=O)[C@H](CC(N)=O)NC1=O ([Mpa]YFVNCP[dR]G-NH2; disulfide 1-6) | 0.05 nM | Not Active | 9.6 mL/min/kg | 0.69 |  |  | 
CCNC(=O)[C@@H](CCCNC(=N)N)NC(=O)[C@@H]1CCCN1C(=O)[C@@H]1CSCCCC(=O)N[C@@H](Cc2ccc(Cl)cc2)C(=O)N[C@@H](Cc2cccs2)C(=O)N[C@@H](C(C)C)C(=O)N[C@@H](CC(N)=O)C(=O)N1 |  | Not Active | 10 mL/min/kg | 0.16 | inactive |  | 49%
CC(C)[C@@H]1NC(=O)[C@H](Cc2ccc(F)cc2)NC(=O)[C@H](Cc2ccc(O)cc2)NC(=O)CCCSC[C@@H](C(=O)N2CCC[C@H]2C(=O)NCCCCNC(=N)N)NC(=O)[C@H](CC(N)=O)NC1=O (Y[Phe(4-F)]VNCP-Agmatine; linker N-5 via X1) |  | Not Active | 8.7 mL/min/kg | 0.69 | inactive |  | 45%
CC(C)[C@@H]1NC(=O)[C@H](Cc2cccs2)NC(=O)[C@H](Cc2ccc(O)cc2)NC(=O)CCCSC[C@@H](C(=O)N2CCC[C@H]2C(=O)N[C@H](CCCNC(=N)N)C(=O)NCc2ccccc2)NC(=O)[C@H](CC(N)=O)NC1=O | 0.26 nM | Not Active | 14 mL/min/kg | 0.55 | inactive |  | 71%
CC(C)NC(=O)[C@@H](CCCNC(=N)N)NC(=O)[C@@H]1CCCN1C(=O)[C@@H]1CSCCCC(=O)N[C@@H](Cc2ccc(Cl)cc2)C(=O)N[C@@H](Cc2cccs2)C(=O)N[C@@H](C(C)C)C(=O)N[C@@H](CC(N)=O)C(=O)N1 | 0.45 nM | Not Active | 15 mL/min/kg | 0.15 | inactive |  | 58%
CC(C)CNC(=O)[C@@H](CCCNC(=N)N)NC(=O)[C@@H]1C[C@@H](O)CN1C(=O)[C@@H]1CCSCCC(=O)N[C@@H](Cc2ccc(Cl)cc2)C(=O)N[C@@H](Cc2cccs2)C(=O)N[C@@H](C(C)C)C(=O)N[C@@H](CC(N)=O)C(=O)N1 | 0.2 nM | Not Active | 5.9 mL/min/kg | 0.08 | inactive |  | 
